Measured values reported in ChEMBL document CHEMBL3046309, “Dihydropiperazine neonicotinoid compounds. Synthesis and insecticidal activity” (J Agric Food Chem, 2003).
Calls of active or inactive are those of the source. No cut-off for these calls is given here.

Experiments:
Aphis gossypii [1] = test: Insecticidal activity against Aphis gossypii (cotton aphid) infested expanded cotyledon stage of summer crookneck squash seedlings assessed as mortality at 0.5 ppm applied as spray after 72 hr by dissecting binocular microscopic analysis relative to control; assay type: functional
In short: (§1)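 Four replicate plants per rate; controls were eight plants sprayed with blank-stock diluent. Plants held 72 h at about 74 °F, 40% RH, 24 h photoperiod. Live nonwinged aphids were counted on cotyledon undersides. Percent control was calculated by Abbott's correction against the solvent blank.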

Aphis gossypii [2] = test: Insecticidal activity against Aphis gossypii (cotton aphid) infested expanded cotyledon stage of summer crookneck squash seedlings assessed as mortality at 5 ppm applied as spray after 72 hr by dissecting binocular microscopic analysis relative to control; assay type: functional; in short: as §1
Aphis gossypii [3] = test: Insecticidal activity against Aphis gossypii (cotton aphid) infested expanded cotyledon stage of summer crookneck squash seedlings assessed as mortality at 50 ppm applied as spray after 72 hr by dissecting binocular microscopic analysis relative to control; assay type: functional; in short: as §1
[4] = target: T1, Nicotinic acetylcholine receptor alpha 5 subunit (Musca domestica, UniProt A9XFY4); test: Displacement of [3H]imidacloprid from nicotinic acetylcholine receptor in Musca domestica (house fly) head membrane after 1 hr by liquid scintillation counting analysis
T1 sequence (A9XFY4 whole entry): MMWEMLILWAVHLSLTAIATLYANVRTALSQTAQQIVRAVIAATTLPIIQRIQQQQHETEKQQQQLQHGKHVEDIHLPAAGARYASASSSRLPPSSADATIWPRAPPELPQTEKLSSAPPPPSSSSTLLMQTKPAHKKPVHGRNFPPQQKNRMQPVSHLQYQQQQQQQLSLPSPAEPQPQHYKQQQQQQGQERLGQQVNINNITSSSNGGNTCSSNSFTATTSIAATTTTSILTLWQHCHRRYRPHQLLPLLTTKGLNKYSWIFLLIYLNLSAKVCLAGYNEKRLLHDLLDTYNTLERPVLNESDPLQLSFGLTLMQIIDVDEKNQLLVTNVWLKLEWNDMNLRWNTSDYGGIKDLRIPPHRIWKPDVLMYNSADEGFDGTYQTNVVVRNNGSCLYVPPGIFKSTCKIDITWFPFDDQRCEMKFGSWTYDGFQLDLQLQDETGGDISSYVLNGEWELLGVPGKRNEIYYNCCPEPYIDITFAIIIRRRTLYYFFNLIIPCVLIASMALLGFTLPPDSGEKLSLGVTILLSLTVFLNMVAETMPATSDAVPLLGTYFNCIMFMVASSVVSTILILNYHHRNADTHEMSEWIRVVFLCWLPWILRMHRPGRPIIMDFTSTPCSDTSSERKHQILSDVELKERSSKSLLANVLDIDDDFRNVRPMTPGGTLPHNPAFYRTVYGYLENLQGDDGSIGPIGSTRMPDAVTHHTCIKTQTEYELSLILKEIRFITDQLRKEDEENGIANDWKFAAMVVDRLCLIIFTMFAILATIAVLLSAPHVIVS
In short: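 Housefly heads separated from liquid-nitrogen-frozen adults, homogenized in ice-cold sucrose/EDTA/Tris-HCl/PMSF buffer. Membranes were prepared by 1000g then twice 35000g spins, resuspended in 50 mM Tris-HCl pH 7.4 and stored at -80 °C. Binding buffer was 120 mM NaCl, 50 mM Tris-HCl pH 7.4, with [3H]imidacloprid at 2 nM final and DMSO ≤0.25%. Incubation 1 h at 22 °C, then GF/C filtration. Nonspecific binding was set with 10^-4 M nicotine. Three runs in triplicate.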

Aphis gossypii [5] = test: Insecticidal activity against Aphis gossypii (cotton aphid) infested expanded cotyledon stage of summer crookneck squash seedlings assessed as mortality at 0.78 ppm applied as spray after 72 hr by dissecting binocular microscopic analysis relative to control; assay type: functional; in short: as §1
Nilaparvata lugens = test: Insecticidal activity against Nilaparvata lugens (brown plant hopper); assay type: functional, organism-based
Nephotettix cincticeps = test: Insecticidal activity against Nephotettix cincticeps (green rice leafhopper); assay type: functional, organism-based
Bemisia tabaci = test: Insecticidal activity against Bemisia tabaci (sweet potato whitefly); assay type: functional, organism-based

SMILES	mortality at 0.5 ppm (Aphis gossypii [1]) [%]	mortality at 5 ppm (Aphis gossypii [2]) [%]	mortality at 50 ppm (Aphis gossypii [3]) [%]	Ki [4] [nM]	mortality at 0.78 ppm (Aphis gossypii [5]) [%]	Activity (Nilaparvata lugens)	Activity (Nephotettix cincticeps)	Activity (Bemisia tabaci)
O=C1/C(=N\O)NCCN1Cc1ccc(Cl)nc1	< 50	50	70	–	–	–	–	–
NC(=S)N/N=C1/NCCN(Cc2ccc(Cl)nc2)C1=O	–	< 50	< 50	3920	–	–	–	–
CN(C)C(=O)/C(=N\C#N)N(C)Cc1ccc(Cl)nc1	–	< 50	50	3830	–	–	–	–
O=C1C(=S)NCCN1Cc1ccc(Cl)nc1	50	50	90	1780	–	–	–	–
CN1C/C(=N\C#N)N(Cc2ccc(Cl)nc2)CC1=O	–	< 50	70	–	–	–	–	–
N#C/N=C1/NCCN(Cc2ccc(Cl)nc2)C1=O	< 50	50	90	441	–	–	–	–
CN1CCN(Cc2cnc(Cl)s2)/C(=N\C#N)C1=O	–	–	90	4	70	–	–	–
CN1CCN(CC2CCOC2)/C(=N\C#N)C1=O (stereo not drawn)	–	< 50	< 50	517	–	–	–	–
N#C/N=C1\NCCN1Cc1ccc(Cl)nc1	–	90	90	17	–	–	–	–
CO/N=C1/NCCN(Cc2ccc(Cl)nc2)C1=O	50	70	90	1530	–	–	–	–
O=C1/C(=N\S(=O)(=O)C(F)(F)F)NCCN1Cc1ccc(Cl)nc1	< 50	90	90	593	–	–	–	–
O=C1NCCN(Cc2ccc(Cl)nc2)C1=O	50	90	90	400	–	–	–	–
CN1CCN=C(N(C#N)Cc2ccc(Cl)nc2)C1=O	–	< 50	< 50	–	–	–	–	–
CN1CCN(Cc2ccc(Cl)nc2)/C(=N/C#N)C1=O	–	–	90	6	90	Active	Active	Active
